High-throughput results: PubChem BioAssay, several laboratories
This is a sample that favours compounds with a hit; in the whole collection about 2.6% have one here.
SENP8 block-1 = inhibitors of human SENP8 protease. Q96LD8. purified SENP8, Z-RLRGG-aminoluciferin cleavage, luminescence. inhibition, % at 10 µM. 330,000 tested, 1.2% active. AID 2540; in the data active means inhibition above about 50%
Target sequence (Q96LD8 whole entry, looked up): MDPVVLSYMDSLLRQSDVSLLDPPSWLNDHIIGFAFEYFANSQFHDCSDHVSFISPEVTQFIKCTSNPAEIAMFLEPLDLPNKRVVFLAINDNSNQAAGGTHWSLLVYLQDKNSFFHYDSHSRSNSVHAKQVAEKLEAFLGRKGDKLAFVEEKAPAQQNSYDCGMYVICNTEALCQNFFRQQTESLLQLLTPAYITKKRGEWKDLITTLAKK
SENP6 block = SENP6 protease inhibition; inhibition, % at 10 µM; 330,000 tested, 1.8% active; Q9GZR1; Recombinant SENP6 catalytic domain, aminoluciferin luminescence;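 active means inhibition above about 50% at the single tested dose, limit read from the data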;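 further: plate controls were DMSO wells with enzyme for no effect and DMSO wells lacking enzyme for full effect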
SENP7 inh = inhibitors of human SENP7 protease; AID 434973; inhibition, % at 5 µM; Q9BQF6; 330,000 tested, 1.5% active; recombinant SENP7, Z-RLRGG-aminoluciferin luminescence, 40 min;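 active means inhibition above about 50% at the single test dose, limit read from the data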;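 further: plate controls were DMSO with enzyme for no effect and no enzyme buffer wells for full effect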
Target sequence (Q9BQF6 706-1050 limits assumed): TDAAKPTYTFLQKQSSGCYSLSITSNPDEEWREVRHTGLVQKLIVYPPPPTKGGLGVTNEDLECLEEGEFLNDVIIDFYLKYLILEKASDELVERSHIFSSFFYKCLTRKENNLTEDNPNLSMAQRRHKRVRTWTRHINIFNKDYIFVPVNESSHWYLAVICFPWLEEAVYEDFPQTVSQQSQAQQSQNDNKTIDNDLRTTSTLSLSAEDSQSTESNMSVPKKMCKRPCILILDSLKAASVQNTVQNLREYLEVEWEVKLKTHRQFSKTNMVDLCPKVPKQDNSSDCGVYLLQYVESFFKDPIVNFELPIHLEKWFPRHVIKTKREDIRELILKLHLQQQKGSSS
Platelet DG rel = modulates dense granule release in human platelets | human platelet-rich plasma, SFLLRN dense granule ATP release, luminescence | 300,000 tested, 0.22% active | inhibition, %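 (compounds screened at 7.5 µM in platelet-rich plasma)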;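 active means mean replicate score, as percent of positive control, at or above 50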
SENP8 block-2 = SENP8 (human) protease inhibition; 360,000 tested, 0.64% active; AID 602440; Q96LD8; recombinant SENP8, Nedd8 substrate fluorescence; inhibition, % at 20 µM; in the data active means inhibition mostly above about 40%, no sharp cut-off; inactive means mostly below about 27%
SENP1 FRET inh = blocks the human SENP1 SUMO protease catalytic domain | 360,000 tested, 0.21% active | AID 624204 | Q9P0U3 | recombinant SENP1 catalytic domain, CyPet-SUMO1-YPet FRET cleavage | inhibition, % at 10 µM;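 active means inhibition at least 30% at 10 µM, raw YFP signal under a set limit, fluorescence ratio 0.5 to 1.5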;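 further: 0% = enzyme with DMSO and 100% = no enzyme wells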
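system = hSENP1 catalytic domain, recombinant | reagent = SFCypet-SUMO1-SFYpet substrate at 25 nM | doses = one dose per compound, 10 µM, 0.5% DMSO | incubation = enzyme reaction for 50 min at room temperature, dark | measured by = FRET, CFP and YFP emission | controls = no-enzyme low, enzyme-DMSO high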
SENP8 confirm = human SENP8 inhibition, confirmed | 6,200 tested, 40% active | Recombinant SENP8, Z-RLRGG-aminoluciferin luminescence, 60 min | inhibition, % at 12.5 µM | shares compounds with SENP7 inh;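 active means mean inhibition across replicates above about 50%, limit read from the data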
SENP6 conf = confirmation of human SENP6 protease inhibitors. shares compounds with SENP7 inh. recombinant SENP6, Z-RLRGG-aminoluciferin luminescence. inhibition, % at 12.5 µM. 6,200 tested, 58% active
SENP7 conf = human SENP7 inhibition, confirmed; shares compounds with SENP7 inh; recombinant SENP7, Z-RLRGG-aminoluciferin luminescence, 40 min; inhibition, % at 12.5 µM; 6,200 tested, 69% active
Casp3 select = selectivity test for SENP inhibitors: human caspase-3 inhibition. shares compounds with SENP7 inh. purified caspase-3, Z-DEVD-aminoluciferin luminescence, 60 min. inhibition, % at 12.5 µM. 6,200 tested, 60% active. AID 488918;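 active means mean inhibition above about 50%, limit read from the data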;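 further: plate controls were enzyme with DMSO for no effect and wells without caspase-3 for full effect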
SENP luc ctr = luminescence interference (SENP counter-screen); shares compounds with SENP7 inh; Pre-incubated SENP8/Z-RLRGG-aminoluciferin, luciferase luminescence interference; 6,200 tested, 39% active; AID 488919; inhibition, % at 12.5 µM;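 active means mean inhibition above about 50% when retested at one dose, limit read from the data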;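 further: plate controls were DMSO wells with completed reaction for no effect and substrate without enzyme for full effect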
* hit, by the source's call.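 How the source made its calls, unless noted: active means mean inhibition above about 50% in the one-dose retest (limit read from the data); inactive means the rest.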

For O=C(Nc1ccccc1C(=O)NCCCN1CCOCC1)c1cccc([N+](=O)[O-])c1 the results were SENP8 block-1 1.0, SENP6 block -11.6, SENP7 inh 11.0, Platelet DG rel 3.9, SENP8 block-2 6.2 and SENP1 FRET inh 1.3.
Screening O=C(c1ccccc1F)N1CCc2ccccc21 returned SENP8 block-1 1.6, SENP6 block 6.3, SENP7 inh 3.4, Platelet DG rel 6.8, SENP8 block-2 10.2 and SENP1 FRET inh 0.3.
Screening CCOC(=O)c1sc(NC(=O)c2ccc(OC)cc2)nc1C returned SENP8 block-1 3.9, SENP6 block -2.0, SENP7 inh 49.7, Platelet DG rel -1.3, SENP8 block-2 -63.3 and SENP1 FRET inh -0.5.
O=[N+]([O-])c1ccc(Cl)c(S(=O)(=O)Nc2cccc(-c3ccc(N4CCCC4)nn3)c2)c1 was read as SENP8 block-1 86.3*, SENP6 block 92.0*, SENP7 inh 41.8, Platelet DG rel 15.5, SENP8 block-2 6.6, SENP1 FRET inh 2.3, SENP8 confirm 47.4, SENP6 conf 90.8*, SENP7 conf 97.7*, Casp3 select 85.9* and SENP luc ctr 13.1.
Cc1ccc(NC(=O)C2COc3ccccc3O2)cc1C (stereo unspecified) was read as SENP8 block-1 -16.8, SENP6 block 7.5, SENP7 inh -4.7, Platelet DG rel -4.5, SENP8 block-2 29.2 and SENP1 FRET inh -0.7.
`CCOc1ccc(C(=O)N2CCC3(CC2)NCCc2[nH]cnc23)cc1OCC` gave SENP8 block-1 -10.4, SENP6 block -4.3, SENP7 inh 2.3, Platelet DG rel -3.3, SENP8 block-2 14.5 and SENP1 FRET inh 1.7.
For CCOC(=O)N=Nc1c(O)n(CC)c2ccccc12 the results were SENP8 block-1 3.7, SENP6 block 13.3, SENP7 inh 3.7, Platelet DG rel 6.7, SENP8 block-2 10.5 and SENP1 FRET inh 1.3.
For CC(=O)c1cc2c(=O)c3cc(C)ccc3oc2nc1C the results were SENP8 block-1 64.3*, SENP6 block 74.9*, SENP7 inh 64.4*, Platelet DG rel -7.6, SENP8 block-2 -144.1, SENP1 FRET inh 0.7, SENP8 confirm 44.1, SENP6 conf 22.9, SENP7 conf 49.7, Casp3 select 56.4* and SENP luc ctr 10.2.
COc1ccc(-c2csc(NC(=O)c3cccs3)c2C(=O)O)cc1OC was read as SENP8 block-1 60.1*, SENP6 block 30.6, SENP7 inh 44.8, Platelet DG rel 0.8, SENP8 block-2 -18.9, SENP1 FRET inh -0.4, SENP8 confirm 3.9, SENP6 conf 71.9*, SENP7 conf 89.8*, Casp3 select 74.7* and SENP luc ctr 75.8*.
For Cc1cccc(/C=N/Nc2ccc3ccccc3n2)c1 the results were SENP8 block-1 96.1*, SENP6 block 91.9*, SENP7 inh 5.2, Platelet DG rel 0.0, SENP8 block-2 -406.8, SENP1 FRET inh 1.7, SENP8 confirm -5.6, SENP6 conf 100.7*, SENP7 conf 104.0*, Casp3 select 98.2* and SENP luc ctr 75.2*.
`O=C(Nc1ccc(N2CCCCC2)cc1)c1ccc(F)cc1` gave SENP8 block-1 67.9*, SENP6 block 78.9*, SENP7 inh 83.2*, Platelet DG rel 10.5, SENP8 block-2 12.1, SENP1 FRET inh 1.8, SENP8 confirm 10.8, SENP6 conf 13.9, SENP7 conf 19.6, Casp3 select 47.4 and SENP luc ctr 10.3.
O=C(NCCCNC(=O)c1cccnc1)c1ccc(Cl)cc1 was read as SENP8 block-1 -10.9, SENP6 block -5.0, SENP7 inh -8.3, Platelet DG rel 7.0, SENP8 block-2 10.8 and SENP1 FRET inh 2.5.
`Cc1cccc(-c2cnn(-c3ccccc3)c2N)c1` gave SENP8 block-1 44.3, SENP6 block 50.3*, SENP7 inh 65.7*, Platelet DG rel 5.8, SENP8 block-2 6.7, SENP1 FRET inh -1.1, SENP8 confirm 42.5, SENP6 conf 42.4, SENP7 conf 81.0*, Casp3 select 64.2* and SENP luc ctr 63.5*.
Screening Cc1nc2cc(NC(=O)c3ccc(Br)s3)ccc2s1 returned SENP8 block-1 46.5, SENP6 block 70.4*, SENP7 inh 70.4*, Platelet DG rel 11.5, SENP8 block-2 12.7, SENP1 FRET inh 1.2, SENP8 confirm 22.4, SENP6 conf 50.7*, SENP7 conf 90.9*, Casp3 select 47.5 and SENP luc ctr -0.4.
For N/C(=N/OC(=O)c1ccccc1F)c1nonc1N the results were SENP8 block-1 93.2*, SENP6 block 97.8*, SENP7 inh 98.1*, Platelet DG rel 2.7, SENP8 block-2 20.7, SENP1 FRET inh -0.7, SENP8 confirm 94.8*, SENP6 conf 95.3*, SENP7 conf 101.3*, Casp3 select 96.6* and SENP luc ctr 95.5*.
CC(=O)NC(c1ccccc1)c1nc(-c2ccc3ccccc3c2)cs1 (stereo unspecified) was read as SENP8 block-2 20.0 and SENP1 FRET inh -0.4.
Cc1ccc(Nc2nnc(-c3ccncc3)s2)c(Br)c1 was read as SENP8 block-1 4.4, SENP6 block 3.5, SENP7 inh 11.7, Platelet DG rel -12.9, SENP8 block-2 7.4 and SENP1 FRET inh 1.5.
For COc1ccc(C(=O)Oc2ccc(/C=N/O)cc2)cc1 the results were SENP8 block-1 52.9*, SENP6 block 78.7*, SENP7 inh 61.0*, Platelet DG rel 2.7, SENP8 block-2 29.2, SENP1 FRET inh 5.5, SENP8 confirm 66.9*, SENP6 conf 66.8*, SENP7 conf 90.1*, Casp3 select 73.2* and SENP luc ctr 33.3.
Cc1cnc(C(=O)N2CCCC(C(=O)c3ccc(C(C)(C)C)cc3)C2)cn1 (stereo unspecified) was read as SENP8 block-1 -0.6, SENP6 block -13.2, SENP7 inh -3.4, Platelet DG rel 2.7, SENP8 block-2 2.8 and SENP1 FRET inh -2.0.
Cc1ccc(S(=O)(=O)N2CCN(C(=O)COC(=O)CCOc3ccccc3)CC2)c(C)c1 was read as SENP8 block-1 2.8, SENP6 block 1.2, SENP7 inh 1.4, SENP8 block-2 10.8 and SENP1 FRET inh 1.2.
`Nc1ccc2nc(-c3ccccn3)[nH]c2c1` gave SENP8 block-1 37.5, SENP6 block 51.5*, SENP7 inh 52.4*, Platelet DG rel 9.5, SENP8 block-2 -406.0, SENP1 FRET inh -36.3, SENP8 confirm 41.7, SENP6 conf 50.6*, SENP7 conf 79.2*, Casp3 select 81.9* and SENP luc ctr 49.3.
